From ChEMBL document CHEMBL1135913, “Structure-based design, synthesis, and biological evaluation of irreversible human rhinovirus 3C protease inhibitors. 6. Structure-activity studies of orally bioavailable, 2-pyridone-containing peptidomimetics” (J Med Chem, 2002)

What was measured:
[1] = target: T1, Human rhinovirus A protease (Human rhinovirus sp., UniProt Q4U254); experiment: Inhibition of HRV Protease 3CP (serotype 14).; parameters: species or system Rhinovirus B
T1 sequence (Q4U254 whole entry): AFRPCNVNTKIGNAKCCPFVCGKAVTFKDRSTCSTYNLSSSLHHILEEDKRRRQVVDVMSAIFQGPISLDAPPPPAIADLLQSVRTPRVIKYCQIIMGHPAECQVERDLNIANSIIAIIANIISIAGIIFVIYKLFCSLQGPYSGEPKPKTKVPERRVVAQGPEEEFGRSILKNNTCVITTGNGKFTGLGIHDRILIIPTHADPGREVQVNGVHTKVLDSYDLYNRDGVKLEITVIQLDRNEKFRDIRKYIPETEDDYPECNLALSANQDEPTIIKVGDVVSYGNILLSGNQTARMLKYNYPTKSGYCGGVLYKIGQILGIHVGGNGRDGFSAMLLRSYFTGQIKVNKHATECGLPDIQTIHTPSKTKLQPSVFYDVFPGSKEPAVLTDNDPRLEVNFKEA

[2] = target: T2, Human rhinovirus A protease (Human rhinovirus sp.) (UniProt Q4U254); experiment: Inhibitory activity against Human Rhinovirus Protease 3C (serotype 14); conditions: Rhinovirus B
T2 sequence (whole entry): T1 sequence (Q4U254 whole entry)

[3] = target: T2, Human rhinovirus A protease (Human rhinovirus sp.); experiment: (§1) cytotoxicity against HRV Protease 3CP (serotype 14)
[4] = Oral bioavailability after 30 mg/kg po dose in Dogs; format: ADME, organism-based, Canis lupus familiaris; conditions: dog, in vivo
Summary of the method: (§2)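 Dogs (n = 3) received the compound iv or orally in 80:20 propylene glycol:water at 15.0 mg/mL. Blood was sampled periodically for up to 24 h. Plasma levels were measured by LC-MS (detection limit 5 ng/mL). Parameters came from noncompartmental analysis of each animal's concentration–time data.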

[5] = Tmax value after 30 mg/kg po dose in Dogs; format: ADME, organism-based, Canis lupus familiaris; parameters: dose 30 mg/kg, route oral; conditions: dog, in vivo; summary of the method: as §2
[6] = Plasma clearance after 30 mg/kg po dose in Dogs; format: ADME, organism-based, Canis lupus familiaris; parameters: dose 30 mg/kg, route oral; conditions: dog; summary of the method: as §2
[7] = target: T2, Human rhinovirus A protease (Human rhinovirus sp.); experiment: cytotoxicity against HRV Protease 3CP (serotype 13); format: functional
[8] = target: T2, Human rhinovirus A protease (Human rhinovirus sp.); experiment: as §1; format: functional
[9] = target: T2, Human rhinovirus A protease (Human rhinovirus sp.); experiment: cytotoxicity against HRV Protease 3CP (serotype Hanks); format: functional
[10] = Cmax value after 15 mg/kg iv dose in Dogs; format: ADME, organism-based, Canis lupus familiaris; parameters: dose 15 mg/kg, route intravenous; conditions: dog, in vivo; summary of the method: as §2
[11] = target: T2, Human rhinovirus A protease (Human rhinovirus sp.); experiment: cytotoxicity against HRV Protease 3CP (serotype 78); format: functional
[12] = target: T2, Human rhinovirus A protease (Human rhinovirus sp.); experiment: cytotoxicity against HRV Protease 3CP (serotype 25); format: functional
[13] = target: T2, Human rhinovirus A protease (Human rhinovirus sp.); experiment: cytotoxicity against HRV Protease 3CP (serotype 16); format: functional
[14] = AUC value after 15 mg/kg iv dose in Dogs; format: ADME, organism-based, Canis lupus familiaris; parameters: dose 15 mg/kg, route intravenous; conditions: dog, plasma; summary of the method: as §2
[15] = target: T2, Human rhinovirus A protease (Human rhinovirus sp.); experiment: cytotoxicity against HRV Protease 3CP (serotype 39); format: functional
[16] = Volume distribution after 15 mg/kg iv dose in Dogs; format: ADME, organism-based, Canis lupus familiaris; parameters: dose 15 mg/kg, route intravenous; conditions: dog, in vivo, read-out: V; summary of the method: as §2
[17] = target: T2, Human rhinovirus A protease (Human rhinovirus sp.); experiment: cytotoxicity against HRV Protease 3CP (serotype 9); format: functional
[18] = Half life period after 15 mg/kg iv dose in Dogs; format: ADME, organism-based, Canis lupus familiaris; parameters: dose 15 mg/kg, route intravenous; conditions: dog, in vivo; summary of the method: as §2
[19] = target: T2, Human rhinovirus A protease (Human rhinovirus sp.); experiment: cytotoxicity against HRV Protease 3CP (serotype 23); format: functional
[20] = Tmax value after 15 mg/kg iv dose in Dogs; format: ADME, organism-based, Canis lupus familiaris; parameters: dose 15 mg/kg, route intravenous; conditions: dog, in vivo; summary of the method: as §2
[21] = target: T2, Human rhinovirus A protease (Human rhinovirus sp.); experiment: cytotoxicity against HRV Protease 3CP (serotype 11); format: functional
[22] = target: T2, Human rhinovirus A protease (Human rhinovirus sp.); experiment: cytotoxicity against HRV Protease 3CP (serotype 3); format: functional
Homo sapiens [23] = organism: Homo sapiens; experiment: Loss of compound (%metabolized) after 30 min exposure to human liver microsomes; conditions: read-out: Metabolism
Homo sapiens [24] = organism: Homo sapiens; experiment: Half life upon exposure to human plasma
Canis familiaris = experiment: Volume distribution after 30 mg/kg po dose in Dogs; format: ADME, organism-based, Canis lupus familiaris; parameters: dose 30 mg/kg, route oral; conditions: dog, in vivo; summary of the method: as §2
[25] = Plasma clearance after 15 mg/kg iv dose in Dogs; format: ADME, organism-based, Canis lupus familiaris; parameters: dose 15 mg/kg, route intravenous; conditions: dog; summary of the method: as §2
[26] = target: T2, Human rhinovirus A protease (Human rhinovirus sp.); experiment: cytotoxicity against HRV Protease 3CP (serotype 1A); format: functional
[27] = AUC value after 30 mg/kg po dose in Dogs; format: ADME, organism-based, Canis lupus familiaris; parameters: dose 30 mg/kg, route oral; conditions: dog, plasma; summary of the method: as §2
[28] = Cmax value after 30 mg/kg po dose in Dogs; format: ADME, organism-based, Canis lupus familiaris; parameters: dose 30 mg/kg, route oral; conditions: dog, in vivo; summary of the method: as §2
[29] = target: T2, Human rhinovirus A protease (Human rhinovirus sp.); experiment: cytotoxicity against HRV Protease 3CP (serotype 2); format: functional
[30] = target: T2, Human rhinovirus A protease (Human rhinovirus sp.); experiment: cytotoxicity against HRV Protease 3CP (serotype 19); format: functional
[31] = target: T2, Human rhinovirus A protease (Human rhinovirus sp.); experiment: cytotoxicity against HRV Protease 3CP (serotype 10); format: functional
[32] = Half life period after 30 mg/kg po dose in Dogs; format: ADME, organism-based, Canis lupus familiaris; parameters: dose 30 mg/kg, route oral; conditions: dog, in vivo; summary of the method: as §2
[33] = Loss of compound (%metabolized) after 30 min exposure to human liver microsomes; format: ADME, Microsome; conditions: read-out: Metabolism
Summary of the method: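 Pooled human liver microsomes (1 mg/mL, 6–8 livers) with 2 mM NADPH in 100 mM potassium phosphate pH 7.4 were preincubated 1 min at 37 °C. Compound was added at 25 μM and incubated 30 min, then quenched with acetonitrile. Loss was measured against time-zero controls by reversed-phase HPLC with UV at 215 nm.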

[34] = target: T2, Human rhinovirus A protease (Human rhinovirus sp.); experiment: cytotoxicity against HRV Protease 3CP (serotype 1A),; format: functional
[35] = target: T2, Human rhinovirus A protease (Human rhinovirus sp.); experiment: cytotoxicity against HRV Protease 3CP (serotype 14),; format: functional
[36] = target: T2, Human rhinovirus A protease (Human rhinovirus sp.); experiment: cytotoxicity against HRV Protease 3CP (serotype 10),; format: functional
[37] = Half life upon exposure to human plasma; format: ADME, cell-free
Summary of the method: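 Pooled heparinized human plasma from 10 donors (stored at -70 °C), or 100 mM potassium phosphate buffer pH 7.4, n = 3 each. Compound added from fresh 5 mM acetonitrile stock to 25 μM final. Incubated at 37 °C for 1–3 h with regular sampling, acetonitrile precipitation, HPLC-UV at 212 nm. Half-life from linear regression of mean concentration–time data.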

[38] = target: T2, Human rhinovirus A protease (Human rhinovirus sp.); experiment: cytotoxicity against Human Rhinovirus Protease 3C (serotype 14)

CCOC(=O)/C=C/[C@H](CCC(N)=O)NC(=O)[C@H](Cc1ccccc1)n1cccc(NC(=O)c2cc(Cl)on2)c1=O
EC50 [1]: 0.024 µM | K obs / 1 [2]: 134000 M⁻¹ s⁻¹ | CC50 [3]: > 10 µM

CCOC(=O)/C=C/[C@H](CCC(N)=O)NC(=O)Cn1cccc(NC(=O)OCc2ccccc2)c1=O
EC50 [1]: > 10 µM | CC50 [3]: > 10 µM

CCOC(=O)/C=C/[C@H](CCC(N)=O)NC(=O)[C@H](CC1CCCCC1)n1cccc(NC(=O)OCc2ccccc2)c1=O
EC50 [1]: 0.178 µM | K obs / 1 [2]: 6500 M⁻¹ s⁻¹ | CC50 [3]: > 10 µM

CCOC(=O)/C=C/[C@H](CCC(N)=O)NC(=O)[C@H](Cc1ccccc1)n1cccc(NC(C)=O)c1=O
EC50 [1]: 0.888 µM | K obs / 1 [2]: 7660 M⁻¹ s⁻¹ | CC50 [3]: > 10 µM

Cc1cc(C(=O)Nc2cccn([C@@H](Cc3ccc(F)c(F)c3)C(=O)N[C@H](/C=C/C(=O)OC(C)C)C[C@@H]3CCNC3=O)c2=O)no1
bioavailability [4]: 48% | Tmax [5]: 1.17 h | CL/F [6]: 1.98 L/h/kg | CC50 [7]: > 10 µM | CC50 [8]: > 10 µM | CC50 [9]: > 10 µM | Cmax [10]: 10.6 µg/mL | CC50 [11]: > 10 µM | CC50 [12]: > 10 µM | CC50 [13]: > 10 µM | AUC [14]: 17.1 µg·h/mL | CC50 [15]: > 10 µM | Vd [16]: 4.2 L/kg | CC50 [17]: > 10 µM | half-life [18]: 3.23 h | CC50 [19]: > 10 µM | Tmax [20]: 4 min | CC50 [21]: > 10 µM | CC50 [22]: > 10 µM | metabolised at 0.5 h (Homo sapiens [23]): 55% | half-life (Homo sapiens [24]): 9.7 h | V (Canis familiaris): 9.6 L/kg | clearance [25]: 0.882 L/h/kg | CC50 [26]: > 10 µM | AUC [27]: 16.3 µg·h/mL | Cmax [28]: 3.5 µg/mL | CC50 [29]: > 10 µM | CC50 [30]: > 10 µM | CC50 [31]: > 10 µM | half-life [32]: 3.4 h

CCOC(=O)/C=C/[C@H](C[C@@H]1CCNC1=O)NC(=O)[C@H](Cc1ccc(F)cc1)n1cccc(NC(=O)c2cc(C)on2)c1=O
CC50 [8]: > 10 µM | EC50 [1]: 0.002 µM | K obs / 1 [2]: 1.25e+06 M⁻¹ s⁻¹ | CC50 [26]: > 10 µM | metabolised at 0.5 h [33]: 95% | CC50 [31]: > 10 µM

CCOC(=O)/C=C/[C@H](CCC(N)=O)NC(=O)[C@H](Cc1ccc(F)cc1)n1cccc(NC(=O)OCc2ccccc2)c1=O
CC50 [34]: > 10 µM | EC50 [1]: 0.014 µM | K obs / 1 [2]: 81400 M⁻¹ s⁻¹ | CC50 [35]: > 320 µM | CC50 [36]: > 10 µM

CCOC(=O)/C=C/[C@H](C[C@@H]1CCNC1=O)NC(=O)[C@H](Cc1ccc(F)c(F)c1)n1cccc(NC(=O)c2cc(C)on2)c1=O
CC50 [8]: > 10 µM | EC50 [1]: 0.001 µM | K obs / 1 [2]: 1.8e+06 M⁻¹ s⁻¹ | CC50 [26]: > 10 µM | half-life [37]: 1.4 h | metabolised at 0.5 h [33]: 80% | CC50 [31]: > 10 µM

CCOC(=O)c1ccc(OCCC2CCN(c3ccc(C)nn3)CC2)cc1 [PIRODAVIR]
EC50 [1]: 0.044 µM | CC50 [3]: > 10 µM

CCOC(=O)/C=C/[C@H](CCC(N)=O)NC(=O)[C@H](Cc1ccccc1)NC(=O)[C@H](CC(C)C)NC(=O)OCc1ccccc1
CC50 [38]: > 320 µM

CCOC(=O)/C=C/[C@H](C[C@H]1CCNC1=O)NC(=O)[C@H](Cc1ccccc1)n1cccc(NC(=O)OCc2ccccc2)c1=O
EC50 [1]: 0.469 µM | K obs / 1 [2]: 6340 M⁻¹ s⁻¹ | CC50 [3]: > 10 µM
